Screening data (PubChem)
Jurkat NFkB inh = lowers PMA/ionomycin-induced NF-kB signal in Jurkat cells | inhibition, % at 4 µM | PMA/ionomycin-induced NF-kB luciferase reporter, luminescence | hit rate 0.53% among 330,000 | AID 435003; in the data active = inhibition above about 50%
Gli-Sufu antag = antagonists of Gli-Sufu signaling; hit rate 0.74% among 340,000; inhibition, % at 5 µM; AID 588413; Sufu-KO-LIGHT fibroblasts, Gli luciferase reporter luminescence;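 active = inhibition above about 55%, limit read from the data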;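 note: 0% = DMSO-treated cells and 100% = wells with medium but no cells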
TAG inh = triacylglycerol accumulation inhibition; H9c2 cells, Nile Red lipid (TAG) fluorescence; cells loaded with 200 µM oleic acid; inhibition, % at 12.5 µM; hit rate 0.66% among 230,000;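 active = pattern-corrected inhibition of lipid staining of at least 50% with the nuclear-stain viability signal not falling by more than 50%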;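 note: 0% = DMSO wells and 100% = triacsin C control wells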
697 NFkB inh = lowers PMA/ionomycin-induced NF-kB signal in 697 B cells | inhibition, % at 4 µM | AID 435022 | hit rate 0.33% among 330,000 | 697 B-cell NF-kB luciferase reporter, 16 h; in the data active = inhibition above about 35%
Lipid droplet = modulators of hepatic lipid droplet formation; AML12 mouse hepatocytes, oleate lipid droplets, BODIPY imaging; inhibition, % at 6.5 µM; hit rate 0.4% among 240,000; AID 1656;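 active = lipid droplet intensity inhibited by at least 50%, with more than 500 cells counted; inconclusive = wells with under 300 cells, treated as cytotoxic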
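Assay system: AML12 hepatocytes (mouse); Probe or stimulus: oleic acid at 100 µM to induce lipid droplet formation; Dosing: compound at 6.5 µM only; Schedule: compound with oleate, overnight; Detection: fluorescence imaging, 20x objective, two fields per well; Measure: % inhibition of lipid droplet signal.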
iPSC survival up = hiPSC single-cell survival enhancement; survival enhancement, % at 20 µM; ATPlite luminescence; 100% = ROCK inhibitor wells, 0% = DMSO; hit rate 0.044% among 360,000; in the data active = survival enhancement above about 18%;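 note: cells exposed to compounds for 16 hours before the ATP read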
Jurkat NFkB conf = lowers PMA/ionomycin-induced NF-kB signal in Jurkat cells; inhibition, % at 4 µM; AID 435020; shares compounds with Jurkat NFkB inh; hit rate 27% among 2,700; Jurkat NF-kB luciferase, 16 h;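 active = inhibition reaching about 45% at 4 µM in either replicate, limit read from the data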;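 note: plate controls were PMA/ionomycin stimulated DMSO wells for no effect and unstimulated DMSO wells for full effect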
697 NFkB conf = inhibitors of the PMA/ionomycin-induced NF-kB reporter in 697 B cells, retest | shares compounds with 697 NFkB inh | 697 B-cell NF-kB luciferase, 16 h | inhibition, % at 4 µM | hit rate 35% among 2,000 | AID 449746; in the data active = inhibition mostly above about 28%, no sharp cut-off; inactive = mostly below about 22%
Gli-Sufu confirm = confirmation of Gli-SUFU pathway antagonists | inhibition, % at 5 µM | AID 602428 | hit rate 40% among 2,500 | shares compounds with Gli-Sufu antag | Sufu-KO-LIGHT cells, Gli luciferase reporter, luminescence;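 active = mean inhibition at 5 µM reaching about 45%, limit read from the data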;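 note: plate controls were DMSO-treated cells for no effect and wells lacking cells for full effect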
Gli cytotox = counter-screen for Gli-SUFU antagonists: cytotoxicity; cytotoxicity, % at 5 µM; hit rate 32% among 2,500; AID 651994; Sufu-KO-LIGHT cells cytotoxicity, ATP luminescence; shares compounds with Gli-Sufu antag;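 active = mean cytotoxicity at 5 µM above about 25%, limit read from the data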;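 note: cells exposed to compound overnight for roughly 16 to 18 hours; plate controls were DMSO wells with cells for no effect and medium without cells for full effect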
Wnt3a cs = inhibits Wnt3a reporter, counter-screen for Gli-SUFU antagonists | shares compounds with Gli-Sufu antag | Wnt-LIGHT cells, Wnt3a-driven luciferase reporter, luminescence | inhibition, % at 6.25 µM | hit rate 20% among 2,500;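 active = mean inhibition above about 25%, limit read from the data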
* hit, by the source's call; i = inactive; u = inconclusive; x = no result shown. Sampled rows, rich in hits. Any-hit rate of the full collection: about 1.8%.

SMILES	Jurkat NFkB inh	Gli-Sufu antag	TAG inh	697 NFkB inh	Lipid droplet	iPSC survival up	Jurkat NFkB conf	Gli-Sufu confirm	Gli cytotox	Wnt3a cs	others
NC(=O)c1c(NC(=O)c2ccccc2F)sc2c1CCCC2	-174	-102	8	-194	9	0	-108	x	x	x
O=C1NCCN1Cc1ccc(Cl)cc1	-1	54	1	16	13	-1	x	21	1	3
CN1/C(=C/C=N/NC(=O)c2ccc([N+](=O)[O-])cc2)C(C)(C)c2ccccc21	-6	11	8	12	-1	-2	x	x	x	x
CCOc1ccccc1NS(=O)(=O)c1ccc(-c2cnc(C3CC3)o2)cc1	55*	55*	x	-81	u	0	58*	59*	56*	-12
CCC[C@H]1NC(=O)[C@H](C)N(C)C(=O)C(C)(C)C(=O)C(C)NC(=O)[C@H](Cc2ccc(OC)cc2)N(C)C(=O)[C@H](C(C)C)N(C)C(=O)CNC(=O)[C@H](CC(C)C)N(C)C(=O)CNC(=O)[C@H]([C@@H](C)CC)OC(=O)[C@H]1C (stereo partly specified)	82*	75*	x	-28	x	x	42	89*	58*	61*
CCn1c(C)cc(C(=O)COC(=O)c2ccccc2[N+](=O)[O-])c1C	59*	87*	5	41*	x	0	94*	x	x	x	697 NFkB conf=47*
Cc1ccc(C2=NN(S(C)(=O)=O)C(c3ccc4c(c3)OCO4)C2)cc1 (stereo unspecified)	-175	-95	x	-259	-1	-2	-111	x	x	x	697 NFkB conf=-276
O=C(Nc1ccccc1O)c1nc(Cl)ccc1Cl	7	50	0	1	-16	-1	x	36	22	-20
O=S(=O)(Nc1ccc(F)cc1Cl)c1ccc(-c2cnc(C3CC3)o2)cc1	52*	54	x	-26	-123	-1	52*	25	50*	-34
CCn1c(/C=C/Nc2ccccc2)[n+](CC)c2ccc(Cl)cc21	58*	52	x	-27	-14	0	9	43	25	-33
C/C(=N\Nc1nncc2ccccc12)c1cccc(OC(F)F)c1	-153	4	x	-202	5	-1	-81	x	x	x
Cn1nc(C(C)(C)C)cc1C(=O)NCc1cc(F)cc2c1OCOC2	65*	58*	-19	23	-64	0	60*	70*	26*	37*
CCCCCCCOc1ccc(OC(=O)c2cccnc2)cc1	85*	74*	x	-139	-15	4	53*	60*	20	-8
COCCn1c(C)cc(C(=O)COC(=O)c2n[nH]c3ccccc23)c1C	-55	-10	-26	-393	7	-4	x	x	x	x	697 NFkB conf=-117
N#Cc1ccc(-c2cccs2)nc1SCc1cccnc1	66*	60*	53*	-37	-11	0	37	34	55*	-39
Cc1ccc(-c2nc3cc(N)ccc3o2)cc1	-202	-80	x	-265	9	-2	-82	x	x	x	697 NFkB conf=-193
NC(c1csc(NC(=O)Nc2ccccc2Cl)n1)C1CCCCC1 (stereo unspecified)	x	x	24	x	x	-4	x	x	x	x
Cc1ccc(OCC(=O)c2cc(C)n(-c3ccccc3)c2C)c([N+](=O)[O-])n1	76*	70*	x	12	-2	2	11	74*	16	87*
COc1ccc(CN(C)c2ccc(S(=O)(=O)N3CCN(C)CC3)cc2[N+](=O)[O-])cc1OC	68*	74*	-23	87*	x	-1	75*	74*	35*	45*	697 NFkB conf=97*
CCOC(=O)c1cc([N+](=O)[O-])sc1NC(=O)c1ccc(S(=O)(=O)N2CC3(C)CC2CC(C)(C)C3)cc1 (stereo unspecified)	57*	71*	x	-3	0	2	25	82*	27*	50*
Cc1nn(C)c(C)c1CN(Cc1nc(CCC(C)C)no1)C(C)C	53*	79*	-33	9	-60	-1	51*	73*	26*	51*
CC(=O)Nc1ccc(S(=O)(=O)NNc2ccc([N+](=O)[O-])cc2)cc1	5	-1	x	12	2	0	x	x	x	x
COc1cc(CSc2nnnn2-c2ccc(C)cc2)cc(OC)c1OC	59*	69*	x	44*	-17	-3	60*	68*	27*	40*	697 NFkB conf=47*
Cc1cccc(/C=N/Nc2cc(N3CCOCC3)nc(N3CCOCC3)n2)c1	66*	60*	x	58*	130*	0	9	41	34*	-103	697 NFkB conf=7
CCC1(c2ccccc2)NC(=O)N(CC(=O)NCc2ccc(OC)cc2)C1=O (stereo unspecified)	-10	-11	x	5	u	0	x	x	x	x
Fc1ccc2[nH]c3c(N4CCc5ccccc5C4)ncnc3c2c1	50*	77*	-29	30	-41	0	63*	79*	34*	9
COc1ccc(C(=O)Nc2nc3c(s2)CCCC3)cc1S(=O)(=O)N1CCCc2ccccc21	-48	16	x	i	2	-1	x	x	x	x	697 NFkB conf=i
CC[n+]1c(/C=C/N(C)c2ccccc2)oc2ccccc21	60*	85*	x	16	-17	0	54*	87*	42*	33*
O=C(Nc1ccccn1)c1sc2cccc(F)c2c1Cl	-170	-61	-7	-242	-13	-1	-103	x	x	x
Cc1cc(C)c2nc(NC(=O)c3ccco3)sc2c1	-135	-139	x	-298	-38	1	x	x	x	x	697 NFkB conf=-406
